Source: PubChem BioAssay
CHOP inhibitor – CHOP inhibition in unfolded protein response | CHO-K1 CHOP-promoter luciferase, tunicamycin-induced, 15-18 h | inhibition, % at 10 µM | 220,000 tested, 3.8% active | AID 2732;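 active means compounds that reduced the stress-induced luciferase reporter signal by more than about 70% of percent inhibition, limit read from the data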
pCIP destab – lowers stability of the mouse p/CIP coactivator protein; 290,000 tested, 0.01% active; Q05BA5; decrease of EGFP signal, % at 10 µM; F442A p/CIP-EGFP cells, EGFP fluorescence, 16 h;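 active means EGFP signal decrease of at least 30% at 10 µM or well 3 SD below plate mean, unless failing retest; inactive means the rest, including hits failing retest or dose response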
Target sequence (Q05BA5 1-1403): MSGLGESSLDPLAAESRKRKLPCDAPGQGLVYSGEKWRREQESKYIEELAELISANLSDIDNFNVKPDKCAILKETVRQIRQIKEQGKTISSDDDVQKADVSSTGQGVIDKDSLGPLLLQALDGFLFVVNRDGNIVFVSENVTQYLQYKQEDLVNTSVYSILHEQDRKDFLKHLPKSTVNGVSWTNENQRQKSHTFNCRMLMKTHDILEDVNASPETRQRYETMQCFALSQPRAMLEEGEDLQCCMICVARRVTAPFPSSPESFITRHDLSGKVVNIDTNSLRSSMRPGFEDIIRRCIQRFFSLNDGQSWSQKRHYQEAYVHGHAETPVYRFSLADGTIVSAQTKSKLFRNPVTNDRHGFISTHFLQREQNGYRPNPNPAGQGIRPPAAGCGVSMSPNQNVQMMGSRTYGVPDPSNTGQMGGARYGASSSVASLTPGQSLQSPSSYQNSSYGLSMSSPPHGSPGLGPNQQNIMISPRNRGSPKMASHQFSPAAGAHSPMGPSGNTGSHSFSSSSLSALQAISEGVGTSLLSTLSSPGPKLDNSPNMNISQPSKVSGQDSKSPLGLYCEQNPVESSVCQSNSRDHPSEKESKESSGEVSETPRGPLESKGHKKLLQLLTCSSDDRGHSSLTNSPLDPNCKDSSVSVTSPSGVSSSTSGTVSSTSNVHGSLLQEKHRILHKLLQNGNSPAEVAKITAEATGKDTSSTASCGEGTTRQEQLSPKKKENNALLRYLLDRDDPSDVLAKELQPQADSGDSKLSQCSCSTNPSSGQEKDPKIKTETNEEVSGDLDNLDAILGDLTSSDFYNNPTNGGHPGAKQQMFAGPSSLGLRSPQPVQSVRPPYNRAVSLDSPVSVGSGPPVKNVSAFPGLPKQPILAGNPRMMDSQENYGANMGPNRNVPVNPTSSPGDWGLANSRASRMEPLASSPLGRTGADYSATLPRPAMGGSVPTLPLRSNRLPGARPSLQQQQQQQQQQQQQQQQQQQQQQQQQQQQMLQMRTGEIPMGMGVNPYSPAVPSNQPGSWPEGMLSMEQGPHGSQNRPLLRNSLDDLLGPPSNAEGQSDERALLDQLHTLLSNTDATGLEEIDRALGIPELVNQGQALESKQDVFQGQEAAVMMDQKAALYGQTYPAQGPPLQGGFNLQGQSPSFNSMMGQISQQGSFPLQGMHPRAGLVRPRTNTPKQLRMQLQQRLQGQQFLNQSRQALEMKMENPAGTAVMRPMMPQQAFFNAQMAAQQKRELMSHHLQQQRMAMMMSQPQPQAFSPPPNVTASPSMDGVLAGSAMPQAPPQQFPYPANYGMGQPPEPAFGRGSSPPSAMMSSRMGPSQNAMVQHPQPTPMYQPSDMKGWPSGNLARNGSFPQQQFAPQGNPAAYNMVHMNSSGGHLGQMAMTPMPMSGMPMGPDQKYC
UPR XBP1 act – activators of adaptive arm of unfolded protein response (XBP1). CHO-XBP1 luciferase reporter, IRE1-XBP1 UPR activation, luminescence; percent of tunicamycin response, DMSO as zero. activation, % at 20 µM. 330,000 tested, 0.33% active. AID 463104;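 active means versus positive control, 20 µM dose yields 30% or more activation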
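Material: CHO cell line with stable XBP1 luciferase reporter; schedule: 16-18 h cell attachment at 37 °C, then 6 h compound exposure; signal: glow luminescence from Steady-Glo reagent; medium: serum-containing F12 medium, 10% FBS; benchmarks: tunicamycin 10 µg/mL and vehicle-only wells; read-out: percent activation relative to tunicamycin reference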
B2AR ag – agonists of human beta-2 adrenergic receptor inducing internalization | response, % (no concentration beside the values) | Am2.2-beta2AR cells, FAP receptor internalization, flow cytometry | 340,000 tested, 0.43% active | AID 504454 | P07550;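 active means response above a set limit, near 3 SD of response in nonfluorescent compounds, cut at about 42% in these data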
Dynein cargo inh – dynein cargo transport inhibition | 3617.4 mouse cells, GR-EGFP nuclear translocation imaging; test concentration mostly 20 µM; stimulated with dexamethasone, 1 µM; hits give low values | z-score, hits read low | 220,000 tested, 0.47% active | AID 1381;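 active means plate z-score of nuclear minus cytoplasmic receptor signal below a set negative limit, without overly bright fluorescence or cell loss, cut at about -3.5 in these data, passing the limit was not always enough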;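 further: z-score of nuclear minus cytoplasmic ring GR-EGFP intensity difference per well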
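Buffer or medium: tet-free, stripped-serum medium; Also added: dexamethasone, 1.0 µM final; Technique: high-content fluorescence imaging after fixation; Times: 48 h induction, 1 h compound, 30 min dex at 37 °C; Read-out: per-cell GR-EGFP intensity, nucleus versus surrounding cytoplasmic ring, well-averaged.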
UPR CHOP act – activators of apoptotic arm of unfolded protein response (CHOP) | CHO-CHOP luciferase reporter, UPR activation, luminescence; percent of tunicamycin response over DMSO baseline | activation, % at 10 µM | 330,000 tested, 0.34% active | AID 449763;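 active means at 10 µM dose, activation of 40% or more, normalized to positive control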
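System: CHO CHOP reporter cells. Amount: 500 cells per well. Buffer or medium: F12 medium, 10% FBS. Compound dosing: one dose, 10 µM in 0.5% DMSO. Incubation: 6 h compound exposure at 37 °C after overnight seeding. Technique: Steady-Glo luciferase luminescence. Benchmarks: tunicamycin and DMSO controls.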
B2AR ag CP1 – human beta-2 adrenergic receptor agonism, cherry pick; Am2.2-beta2AR cells, FAP surface receptor, flow cytometry; hits give low values; percent response (surface receptor), % at 10 µM; shares compounds with B2AR ag; 1,100 tested, 25% active;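 active means surface receptor percent response at or below 58%, roughly 3 SD from nonfluorescent compounds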
B2AR FAP counter – flagged in Am2.2 fluorescence counterscreen for beta-2AR agonists. shares compounds with B2AR ag. Am2.2 cells, FAP fluorogen flow cytometry; hits give low values. calls only at 10 µM. 1,100 tested, under 10 active;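 active means percent response below a set limit in fluorescence channel 1 and below 50% in channel 8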
Numbers stand for hits; i = inactive; nt = not tested or not shown; + = active, no number. Only a selection was taken, and hits are over-represented in it overall.

SMILES	CHOP inhibitor	pCIP destab	UPR XBP1 act	B2AR ag	Dynein cargo inh	UPR CHOP act	B2AR ag CP1	B2AR FAP counter
CN1CC=C2C(C#N)=C(N)C(C#N)(C#N)[C@H](c3cccc(Cl)c3)C2C1 (stereo partly specified)	i	i	i	i	i	i	nt	nt
COc1ccccc1NS(=O)(=O)c1c(C)nc2sccn2c1=O	nt	i	i	i	nt	i	nt	nt
O=C(O)c1cccc(-n2c(/C=C/c3cccc([N+](=O)[O-])c3)nc3ccccc3c2=O)c1	nt	i	i	i	nt	i	nt	nt
C=CCOc1ccc(/C=N/NC(=O)C(C)Sc2ccccn2)cc1OC (stereo unspecified)	i	i	i	i	i	i	nt	nt
CCCCN(CCCC)c1nc(OC)nc(-n2nnc(C(C)=O)c2C)n1	i	i	i	73.5	i	i	25.0	i
COc1ccccc1C(=O)Nc1ccc(S(=O)(=O)N2CCCCC2c2cccnc2)cc1 (stereo unspecified)	i	i	i	i	i	i	i	i
CCOC(=O)c1ccc(NC(=S)NNC(C)(C)C)cc1	i	i	i	i	i	i	i	i
N#CC(C(=S)Nc1ccccc1)c1nc2ccccc2[nH]1 (stereo unspecified)	i	i	i	i	i	i	i	i
CCCCN(C(=O)CCCc1nc2ccccc2s1)c1c(N)n(CC(C)C)c(=O)[nH]c1=O	nt	nt	i	i	nt	i	nt	nt
CC1C[C@@]2(NC(=O)NC2=O)C(C)CN1C (stereo partly specified)	i	i	i	46.2	i	i	i	i
O=C(C1CC1)N1CCc2cc(S(=O)(=O)NCCCN3CCCCC3)ccc21	nt	i	i	i	nt	i	nt	nt
CCOc1cc(N2CCOCC2)c(OCC)cc1NC(=O)c1cnccn1	nt	nt	i	nt	nt	i	nt	nt
O=C(CCl)N(O)c1ccc(C=Cc2ccccc2)cc1	nt	nt	nt	i	nt	nt	nt	nt
Cc1ccc(C(=O)NNC(=O)CCCCC(=O)NNC(=O)c2ccc(C)cc2)cc1	nt	i	i	i	nt	i	nt	nt
CCOC(=O)C1CCN(C(=O)c2cc(S(=O)(=O)N3CCc4ccccc43)ccc2OC)CC1	nt	nt	i	i	nt	i	nt	nt
CCCN(CCC)C(=O)c1ccc2nc(-c3ccc(OC)c(OC)c3)c(-c3ccc(OC)c(OC)c3)nc2c1	nt	i	i	43.0	nt	i	i	i
COc1ccc(-c2sc3cc4c(cc3c2C#Cc2cncn2C)OCO4)cc1	nt	nt	i	56.4	nt	i	i	i
N=c1n(CC(=O)c2ccc([N+](=O)[O-])cc2)c2ccccc2n1Cc1ccccc1Cl	i	i	nt	93.5	i	nt	24.4	+
COc1ccc(S(=O)(=O)Nc2ccc(Cc3ccncc3)cc2)cc1OC	nt	i	i	i	nt	i	nt	nt
O=[N+]([O-])c1ccc(-[n+]2ccc3ccccc3c2)c([N+](=O)[O-])c1	nt	nt	i	47.3	nt	i	39.6	i
COc1ccc(Cc2noc(CN(C)CC3(N4CCOCC4)CCCCC3)n2)cc1OC	i	i	i	i	i	i	nt	nt
O=C(CN1CCCC1)Nc1ccc(F)c(Cl)c1	nt	i	i	i	nt	i	nt	nt
COc1ccccc1/C=C/c1onc(C)c1S(=O)(=O)N1CCC(C(=O)NC(C)C)CC1	nt	i	i	44.0	nt	i	i	i
CC1CC(C)CN(S(=O)(=O)c2ccc(C(=O)NCCCn3ccnc3)cc2)C1 (stereo unspecified)	nt	i	i	55.2	i	i	i	i
CC(C)(C)CC(=O)Nc1nnc(SCC(=O)Nc2ccccc2F)s1	i	i	i	i	i	i	nt	nt
SMILES	CHOP inhibitor	pCIP destab	UPR XBP1 act	B2AR ag	Dynein cargo inh	UPR CHOP act	B2AR ag CP1	B2AR FAP counter
O=C1S/C(=C\c2ccc(O)c([N+](=O)[O-])c2)C(=O)N1c1ccccc1Cl	i	i	i	i	i	i	nt	nt
O=C(COC(=O)c1ccccc1O)NC12CC3CC(CC(C3)C1)C2	nt	nt	i	nt	nt	i	nt	nt
COc1ccc(S(=O)(=O)N(Cc2cccnc2)Cc2cc3ccccc3[nH]c2=O)cc1	nt	i	i	i	nt	i	i	i
COc1cc(Br)cc(C(c2c(C)n(C)n(-c3ccccc3)c2=O)c2c(C)n(C)n(-c3ccccc3)c2=O)c1O	nt	nt	i	i	nt	i	nt	nt
COc1cc(-c2cc(N)n(S(=O)(=O)c3ccccc3)n2)cc(OC)c1OC	i	i	i	61.7	i	i	i	i
Cc1cc(C)cc(NC(=O)C(OC(=O)c2sccc2C)c2ccccc2)c1 (stereo unspecified)	i	i	i	64.4	i	i	i	i
COc1ccc(-n2cccc2/C=C2\C(=N)N3N=C(C(C)C)SC3=NC2=O)cc1	i	i	i	i	i	i	nt	nt
O=C(O)C1CCC(Cn2c(SCc3cc(=O)n4cc(Cl)ccc4n3)nc3ccsc3c2=O)CC1 (stereo unspecified)	i	i	i	i	i	i	nt	nt
CC1(C)Cc2c(c(N3CCCC3)nc3sc4c(N5CCN(CCO)CC5)ncnc4c23)CO1	i	i	i	71.1	i	i	46.4	i
COc1ccc(/C=C/C(=O)NC(=S)NNC(=O)c2ccco2)cc1	i	i	i	i	i	i	nt	nt
O=C(Nc1ccc2oc(-c3ccncc3)nc2c1)c1ccc2c(c1)OCO2	i	i	i	i	i	i	i	i
O=C(Nc1ccc(N2CCN(Cc3ccccc3F)CC2)cc1)c1ccccc1[N+](=O)[O-]	i	i	i	i	i	i	nt	nt
COc1ccc(-c2c(NCCc3ccccc3)c(=O)c2=O)cc1	nt	i	i	i	nt	i	nt	nt
NC(=O)c1ccccc1OCc1nnc(-c2ccccc2Br)o1	nt	i	i	i	nt	i	i	i
Cc1ccccc1-c1nc2c3ccccc3nc(=S)n2[nH]1	nt	i	nt	i	nt	nt	i	i
CCn1cc(C(=O)NC2CCc3ccccc32)c(=O)c2ccc(C)nc21 (stereo unspecified)	i	i	nt	nt	i	nt	nt	nt
CCOC(=O)Cn1nnnc1CN(Cc1ccccc1)Cc1cc2cc(CC)ccc2[nH]c1=O	i	i	i	100.2	i	i	i	i
COc1ccc(C(C)NCCC(c2ccc(OC(C)C)cc2)c2ccccc2OC)cc1 (stereo unspecified)	nt	i	i	i	nt	i	i	i
Cc1ccc2c(c1)c1c(n2CC(O)CNC2CCCCC2)CCCC1 (stereo unspecified)	94.2	i	i	53.2	i	i	i	i
CCOc1c(Cl)cc(CNCC(O)c2ccccc2)cc1OC (stereo unspecified)	i	i	i	i	i	i	i	i
CCC(=O)NC(c1cccs1)c1ccc2cccnc2c1O (stereo unspecified)	86.1	i	i	i	i	i	i	i
N=c1n(CC(=O)c2ccc(Br)cc2)c2ccccc2n1Cc1ccccc1	nt	nt	i	73.9	nt	i	33.4	i
CCCCn1c(=N)n(CC(=O)c2ccc(Br)s2)c2ccccc21	i	i	i	82.1	i	i	0.9	i
COc1ccc(/C=C2\CC/C(=C\c3ccc(OC)c(OC)c3)C2=O)cc1OC	i	i	i	i	i	i	nt	nt
